Laboratory results reported in ChEMBL document CHEMBL4354843, “Structure-Based Design of a Potent and Selective Covalent Inhibitor for SRC Kinase That Targets a P-Loop Cysteine” (J Med Chem, 2020).

Key:
[1] = molecular target: Aurora kinase C (Homo sapiens) (UniProt Q9UQB9); assay: Binding affinity to wild-type human full length AURKC (M1 to S275 residues) expressed in bacterial expression system assessed as residual binding level at 1 uM by Kinomescan method relative to control
Procedure, shortened: (§1)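 KinomeScan, an active site-directed competition binding panel of 468 kinases. The test compound was at 1 μM. The readout is remaining kinase binding as a percentage of the DMSO control. Scores above 35% were treated as weak binding and not listed.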

[2] = molecular target: Serine/threonine-protein kinase D2 (Homo sapiens) (UniProt Q9BZL6); assay: Binding affinity to wild-type human partial length PRKD2 (A519 to E838 residues) expressed in bacterial expression system assessed as residual binding level at 1 uM by Kinomescan method relative to control
Serine/threonine-protein kinase D2 (Homo sapiens), sequence (Q9BZL6 whole entry, the tested form may be a part): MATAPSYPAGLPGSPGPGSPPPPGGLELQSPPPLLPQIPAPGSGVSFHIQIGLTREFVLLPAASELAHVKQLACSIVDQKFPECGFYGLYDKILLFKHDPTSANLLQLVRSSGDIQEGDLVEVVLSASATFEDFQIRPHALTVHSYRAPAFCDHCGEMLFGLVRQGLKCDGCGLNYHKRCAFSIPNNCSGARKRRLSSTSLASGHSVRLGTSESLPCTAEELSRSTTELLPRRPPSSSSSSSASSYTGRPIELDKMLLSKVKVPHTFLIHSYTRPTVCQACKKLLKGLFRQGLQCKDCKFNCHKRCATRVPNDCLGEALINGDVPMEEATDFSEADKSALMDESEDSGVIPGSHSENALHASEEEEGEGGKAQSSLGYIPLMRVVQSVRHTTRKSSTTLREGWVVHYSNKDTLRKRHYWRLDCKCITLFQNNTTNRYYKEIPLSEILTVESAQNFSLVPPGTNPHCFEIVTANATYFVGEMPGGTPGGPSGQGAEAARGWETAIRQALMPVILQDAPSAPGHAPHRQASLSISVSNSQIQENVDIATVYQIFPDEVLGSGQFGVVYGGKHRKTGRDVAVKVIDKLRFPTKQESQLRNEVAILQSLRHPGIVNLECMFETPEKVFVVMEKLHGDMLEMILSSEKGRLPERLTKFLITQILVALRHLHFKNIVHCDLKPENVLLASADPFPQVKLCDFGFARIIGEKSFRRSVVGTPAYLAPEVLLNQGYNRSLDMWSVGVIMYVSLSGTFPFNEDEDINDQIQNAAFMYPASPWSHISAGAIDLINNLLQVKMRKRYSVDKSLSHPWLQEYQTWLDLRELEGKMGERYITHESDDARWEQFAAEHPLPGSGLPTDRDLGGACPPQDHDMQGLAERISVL
Procedure, shortened: (§2)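 Active-site-directed competition binding panel of 468 kinases (KinomeScan), compound at 1 μM. The read-out is kinase remaining bound, given as a percentage of the DMSO control. […]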

[3] = molecular target: Serine/threonine-protein kinase SBK1 (Homo sapiens) (UniProt Q52WX2); assay: Binding affinity to wild-type human partial length SBK1 (P23 to P348 residues) expressed in mammalian expression system assessed as residual binding level at 1 uM by Kinomescan method relative to control
[4] = molecular target: Serine/threonine-protein kinase NLK (Homo sapiens) (UniProt Q9UBE8); assay: Binding affinity to wild-type human full length NLK (M13 to E527 residues) expressed in bacterial expression system assessed as residual binding level at 1 uM by Kinomescan method relative to control; procedure, shortened: as §1
Serine/threonine-protein kinase NLK (Homo sapiens), sequence (Q9UBE8 whole entry, the tested form may be a part): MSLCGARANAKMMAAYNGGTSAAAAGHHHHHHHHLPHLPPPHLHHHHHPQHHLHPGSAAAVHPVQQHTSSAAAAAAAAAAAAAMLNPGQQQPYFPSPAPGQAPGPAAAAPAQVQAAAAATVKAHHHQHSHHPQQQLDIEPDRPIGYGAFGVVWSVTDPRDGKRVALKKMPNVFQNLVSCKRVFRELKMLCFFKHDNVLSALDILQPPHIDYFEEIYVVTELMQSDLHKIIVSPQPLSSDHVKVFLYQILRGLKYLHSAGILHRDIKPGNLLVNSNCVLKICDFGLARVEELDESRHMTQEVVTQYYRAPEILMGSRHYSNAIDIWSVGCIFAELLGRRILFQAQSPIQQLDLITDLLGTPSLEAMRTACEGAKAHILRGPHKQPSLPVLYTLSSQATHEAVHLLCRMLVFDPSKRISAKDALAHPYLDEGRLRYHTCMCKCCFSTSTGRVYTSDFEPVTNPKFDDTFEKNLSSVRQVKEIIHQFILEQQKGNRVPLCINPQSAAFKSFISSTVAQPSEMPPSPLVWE

[5] = molecular target: 5'-AMP-activated protein kinase catalytic subunit alpha-1 (Homo sapiens) (UniProt Q13131); assay: Binding affinity to wild-type human partial length AMPK alpha1 (M1 to E306 residues) expressed in bacterial expression system assessed as residual binding level at 1 uM by Kinomescan method relative to control
[6] = molecular target: Tyrosine-protein kinase Blk (Homo sapiens) (UniProt P51451); assay: Binding affinity to wild-type human partial length BLK (G211 to L503 residues) expressed in bacterial expression system assessed as residual binding level at 1 uM by Kinomescan method relative to control; procedure, shortened: as §1
[7] = molecular target: Calcium/calmodulin-dependent protein kinase type II subunit alpha (Homo sapiens) (UniProt Q9UQM7); assay: Binding affinity to wild-type human partial length CAMK2A (M1 to K328 residues) expressed in bacterial expression system assessed as residual binding level at 1 uM by Kinomescan method relative to control
[8] = molecular target: Serine/threonine-protein kinase TBK1 (Homo sapiens) (UniProt Q9UHD2); assay: Binding affinity to wild-type human full length TBK1 (M1 to L729 residues) expressed in mammalian expression system assessed as residual binding level at 1 uM by Kinomescan method relative to control; procedure, shortened: as §1
Serine/threonine-protein kinase TBK1 (Homo sapiens), sequence (Q9UHD2 whole entry, the tested form may be a part): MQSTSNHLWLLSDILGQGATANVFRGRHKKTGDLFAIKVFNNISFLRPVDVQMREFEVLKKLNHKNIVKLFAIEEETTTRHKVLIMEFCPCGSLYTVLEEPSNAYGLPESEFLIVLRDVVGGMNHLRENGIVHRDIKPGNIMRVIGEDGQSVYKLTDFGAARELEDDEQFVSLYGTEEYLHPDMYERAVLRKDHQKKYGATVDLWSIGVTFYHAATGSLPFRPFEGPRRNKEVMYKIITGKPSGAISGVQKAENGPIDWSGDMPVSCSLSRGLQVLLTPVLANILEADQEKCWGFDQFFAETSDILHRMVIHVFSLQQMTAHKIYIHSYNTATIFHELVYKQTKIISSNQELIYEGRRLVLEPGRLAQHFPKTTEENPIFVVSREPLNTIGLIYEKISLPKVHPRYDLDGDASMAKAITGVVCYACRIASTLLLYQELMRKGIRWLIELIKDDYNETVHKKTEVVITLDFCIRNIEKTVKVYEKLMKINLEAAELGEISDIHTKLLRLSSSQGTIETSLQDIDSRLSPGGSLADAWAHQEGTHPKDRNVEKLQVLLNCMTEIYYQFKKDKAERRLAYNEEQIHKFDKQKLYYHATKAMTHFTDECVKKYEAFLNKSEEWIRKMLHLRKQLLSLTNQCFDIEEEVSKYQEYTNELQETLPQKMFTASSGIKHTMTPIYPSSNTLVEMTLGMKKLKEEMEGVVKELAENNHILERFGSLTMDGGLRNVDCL

[9] = molecular target: Platelet-derived growth factor receptor beta (Homo sapiens) (UniProt P09619); assay: Binding affinity to wild-type human partial length PDGFRB (V582 to Y1009 residues) expressed in bacterial expression system assessed as residual binding level at 1 uM by Kinomescan method relative to control; procedure, shortened: as §2
[10] = molecular target: ALK tyrosine kinase receptor (Homo sapiens) (UniProt Q9UM73); assay: Binding affinity to wild-type human partial length ALK (I1088 to E1409 residues) expressed in mammalian expression system assessed as residual binding level at 1 uM by Kinomescan method relative to control
[11] = test system: Epidermal growth factor receptor (Homo sapiens), P00533 [L858R,T790M]; assay: Binding affinity to human partial length EGFR L858R/T790M double mutant (R669 to V1011 residues) expressed in mammalian expression system assessed as residual binding level at 1 uM by Kinomescan method relative to control
Procedure, shortened: (§3)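 KinomeScan active site-directed competition binding panel (468 kinases), compound tested at 1 μM. Result expressed as remaining kinase signal versus DMSO control (percent of control).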

[12] = molecular target: Transient receptor potential cation channel subfamily M member 6 (Homo sapiens) (UniProt Q9BX84); assay: Binding affinity to wild-type human partial length TRPM6 (Q1723 to I1998 residues) expressed in mammalian expression system assessed as residual binding level at 1 uM by Kinomescan method relative to control
Procedure, shortened: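 Active site-directed competition binding panel (KinomeScan, 468 kinases). Test compound at 1 μM. Read-out is kinase binding remaining versus DMSO control, expressed as percent of control. Scores above 35% are treated as weak binding.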

[13] = test system: Mast/stem cell growth factor receptor Kit (Homo sapiens), P10721 [L576P]; assay: Binding affinity to human partial length KIT L576P mutant (Y545 to D952 residues) expressed in bacterial expression system assessed as residual binding level at 1 uM by Kinomescan method relative to control; procedure, shortened: as §3
[14] = molecular target: Serine/threonine-protein kinase PAK 5 (Homo sapiens) (UniProt Q9P286); assay: Binding affinity to wild-type human partial length PAK7 (Y400 to H719 residues) expressed in bacterial expression system assessed as residual binding level at 1 uM by Kinomescan method relative to control
[15] = molecular target: Tyrosine-protein kinase Lyn (Homo sapiens) (UniProt P07948); assay: Binding affinity to wild-type human partial length LYN (C219 to Q511 residues) expressed in bacterial expression system assessed as residual binding level at 1 uM by Kinomescan method relative to control; procedure, shortened: as §2
Tyrosine-protein kinase Lyn (Homo sapiens), sequence (P07948 2-512 limits assumed): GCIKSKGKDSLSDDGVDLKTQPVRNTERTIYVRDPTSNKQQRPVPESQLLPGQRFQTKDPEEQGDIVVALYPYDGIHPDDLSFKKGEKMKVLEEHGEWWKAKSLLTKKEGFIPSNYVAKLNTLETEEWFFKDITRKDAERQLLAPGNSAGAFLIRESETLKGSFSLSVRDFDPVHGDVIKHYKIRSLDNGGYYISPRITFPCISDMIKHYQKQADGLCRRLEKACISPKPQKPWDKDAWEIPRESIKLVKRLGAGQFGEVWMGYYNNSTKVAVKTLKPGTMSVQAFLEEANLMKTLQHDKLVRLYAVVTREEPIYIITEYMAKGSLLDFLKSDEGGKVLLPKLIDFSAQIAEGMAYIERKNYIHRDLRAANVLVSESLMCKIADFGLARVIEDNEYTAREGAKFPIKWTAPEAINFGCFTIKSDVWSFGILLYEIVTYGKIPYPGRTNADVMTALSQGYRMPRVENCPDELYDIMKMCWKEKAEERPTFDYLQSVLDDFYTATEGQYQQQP

[16] = molecular target: Cytoplasmic tyrosine-protein kinase BMX (Homo sapiens) (UniProt P51813); assay: Binding affinity to wild-type human full length BMX (M1 to H675 residues) expressed in bacterial expression system assessed as residual binding level at 1 uM by Kinomescan method relative to control; procedure, shortened: as §1
Cytoplasmic tyrosine-protein kinase BMX (Homo sapiens), sequence (P51813 whole entry, the tested form may be a part): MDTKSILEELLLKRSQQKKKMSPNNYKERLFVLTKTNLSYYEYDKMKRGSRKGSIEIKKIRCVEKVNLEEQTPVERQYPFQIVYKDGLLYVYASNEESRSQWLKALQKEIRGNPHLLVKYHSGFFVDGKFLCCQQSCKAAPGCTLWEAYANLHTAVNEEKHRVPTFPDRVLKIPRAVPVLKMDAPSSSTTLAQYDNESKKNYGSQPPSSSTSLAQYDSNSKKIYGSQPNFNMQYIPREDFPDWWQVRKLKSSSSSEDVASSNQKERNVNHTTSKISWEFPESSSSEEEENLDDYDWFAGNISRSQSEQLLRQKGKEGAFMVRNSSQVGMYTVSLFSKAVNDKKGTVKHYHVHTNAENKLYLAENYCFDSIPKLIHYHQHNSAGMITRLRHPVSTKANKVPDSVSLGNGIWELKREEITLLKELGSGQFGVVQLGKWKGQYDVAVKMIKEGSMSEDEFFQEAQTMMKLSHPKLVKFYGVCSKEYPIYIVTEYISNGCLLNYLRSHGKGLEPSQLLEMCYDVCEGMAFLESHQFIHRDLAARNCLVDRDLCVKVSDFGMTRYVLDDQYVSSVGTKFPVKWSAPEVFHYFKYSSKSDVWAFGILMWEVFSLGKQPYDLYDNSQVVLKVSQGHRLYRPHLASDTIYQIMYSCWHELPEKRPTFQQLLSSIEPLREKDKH

[17] = test system: Epidermal growth factor receptor (Homo sapiens), P00533 [UNDEFINED MUTATION]; assay: Binding affinity to human partial length EGFR S752-I759del mutant expressed in bacterial expression system assessed as residual binding level at 1 uM by Kinomescan method relative to control; procedure, shortened: as §3
[18] = molecular target: cAMP-dependent protein kinase catalytic subunit alpha (Homo sapiens) (UniProt P17612); assay: Binding affinity to wild-type human partial length PKAC-alpha (G10 to F351 residues) expressed in bacterial expression system assessed as residual binding level at 1 uM by Kinomescan method relative to control
[19] = molecular target: Serine/threonine-protein kinase ULK2 (Homo sapiens) (UniProt Q8IYT8); assay: Binding affinity to wild-type human partial length ULK2 (M1 to S301 residues) expressed in mammalian expression system assessed as residual binding level at 1 uM by Kinomescan method relative to control
Serine/threonine-protein kinase ULK2 (Homo sapiens), sequence (Q8IYT8 whole entry, the tested form may be a part): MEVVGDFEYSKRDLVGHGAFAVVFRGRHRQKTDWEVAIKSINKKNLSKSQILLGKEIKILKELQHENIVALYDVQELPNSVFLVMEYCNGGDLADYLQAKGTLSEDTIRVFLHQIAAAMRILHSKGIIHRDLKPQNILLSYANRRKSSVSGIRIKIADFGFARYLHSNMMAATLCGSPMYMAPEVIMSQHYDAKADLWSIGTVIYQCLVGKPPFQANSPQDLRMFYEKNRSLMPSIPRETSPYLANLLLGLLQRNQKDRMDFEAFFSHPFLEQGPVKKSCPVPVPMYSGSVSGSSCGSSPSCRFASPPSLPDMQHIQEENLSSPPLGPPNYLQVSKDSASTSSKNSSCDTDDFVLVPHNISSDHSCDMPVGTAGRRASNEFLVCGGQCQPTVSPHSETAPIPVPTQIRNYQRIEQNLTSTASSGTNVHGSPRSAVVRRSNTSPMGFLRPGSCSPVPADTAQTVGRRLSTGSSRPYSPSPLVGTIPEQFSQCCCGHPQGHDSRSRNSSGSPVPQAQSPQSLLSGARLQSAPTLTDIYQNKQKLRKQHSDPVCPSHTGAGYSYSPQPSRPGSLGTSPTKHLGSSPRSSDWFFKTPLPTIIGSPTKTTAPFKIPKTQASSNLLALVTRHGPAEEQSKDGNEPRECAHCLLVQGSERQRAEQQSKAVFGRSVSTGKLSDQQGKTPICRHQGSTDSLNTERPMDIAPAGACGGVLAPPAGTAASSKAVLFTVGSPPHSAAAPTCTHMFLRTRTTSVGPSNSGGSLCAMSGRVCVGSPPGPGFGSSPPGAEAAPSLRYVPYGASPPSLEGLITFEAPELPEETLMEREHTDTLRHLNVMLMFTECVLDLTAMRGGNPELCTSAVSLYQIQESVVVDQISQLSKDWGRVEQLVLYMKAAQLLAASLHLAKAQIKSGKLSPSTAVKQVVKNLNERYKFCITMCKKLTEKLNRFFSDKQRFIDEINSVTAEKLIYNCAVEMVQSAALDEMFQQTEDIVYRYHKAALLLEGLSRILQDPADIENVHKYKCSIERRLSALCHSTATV

[20] = molecular target: Serine/threonine-protein kinase PAK 3 (Homo sapiens) (UniProt O75914); assay: Binding affinity to wild-type human full length PAK3 (M1 to R544 residues) expressed in bacterial expression system assessed as residual binding level at 1 uM by Kinomescan method relative to control; procedure, shortened: as §1
[21] = molecular target: Receptor-interacting serine/threonine-protein kinase 4 (Homo sapiens) (UniProt P57078); assay: Binding affinity to wild-type human partial length RIPK4 (M1 to V303 residues) expressed in mammalian expression system assessed as residual binding level at 1 uM by Kinomescan method relative to control

Aurora kinase C (Homo sapiens), sequence (Q9UQB9 whole entry, the tested form may be a part): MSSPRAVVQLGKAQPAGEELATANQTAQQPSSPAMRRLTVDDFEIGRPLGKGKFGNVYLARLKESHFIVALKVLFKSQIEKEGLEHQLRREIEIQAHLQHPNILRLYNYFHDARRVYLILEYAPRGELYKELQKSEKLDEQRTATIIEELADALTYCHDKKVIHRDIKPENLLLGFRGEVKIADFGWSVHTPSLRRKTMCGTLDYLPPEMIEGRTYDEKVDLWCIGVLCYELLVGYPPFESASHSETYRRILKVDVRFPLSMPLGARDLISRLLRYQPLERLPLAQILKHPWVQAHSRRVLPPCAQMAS

For `C=CC(=O)Nc1ccccc1Nc1nc(Nc2ccc(N3CCN(C)CC3)cc2)ncc1C(=O)Nc1c(C)cccc1Cl`, the Activity [1] was 98%, the Activity [2] was 99% and the Activity [3] was 100%. The Activity [4] was 76%, the Activity [5] was 100% and the Activity [6] was 0.15%. It also gave an Activity [7] of 100%, an Activity [8] of 70% and an Activity [9] of 29%. The Activity [10] was 100%, the Activity [11] was 100% and the Activity [12] was 81%. The Activity [13] was 65%, the Activity [14] was 100% and the Activity [15] was 2.8%. It also gave an Activity [16] of 48%, an Activity [17] of 92% and an Activity [18] of 100%. The Activity [19] was 100%, the Activity [20] was 76% and the Activity [21] was 100%.
